From the RNAGym collection of RNA variant scans (doi:10.1126/science.aae0568)
Variants at the floor of the assay were thinned out.

B1: tRNA (parent)
chain: GUUCCGUUGGCGUAAUGGUAACGCGUCUCCCUCCUAAGGAGAAGACUGCGGGUUCGAGUCCCGUACGGAACG

Variants of: B1
Assay: yeast fitness relative to wild type (ratio to wild type); higher = fitter; tRNA-Arg(CCU), competitive growth, 37 C, YPD
Procedure, shortened: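 Genotype frequency changes were the basis for Darwinian fitness relative to wild type. The frequencies came from 100-nucleotide paired-end sequencing of gene amplicons from the start population and each end population of pooled yeast strains with tRNA-Arg(CCU) gene variants at the native locus. Competition ran in YPD at 37°C for 24 hours in six replicates, genotypes needed ≥ 100 starting reads, and estimates < 0.5 were set to 0.5.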

Variant	yeast fitness
U54A C55U	0.615
G25C U26G C46G	0.576
C11A U28C C46A C55U C61U	≤ 0.5
C11U U16C C31U U54C	≤ 0.5
A43C G50C A70U	0.574
G39A G41C C46A G68A	0.55
A20G G44C	0.929
C22U C24G C55U A65G	≤ 0.5
C4G A20U C61G	≤ 0.5
A21C G41C	0.695
C55G U59G	0.566
G10A C11A A14G A15G G38A	≤ 0.5
U7A G9A U13G G56A	≤ 0.5
C4U C29U C62U U64C A65U	≤ 0.5
C34A C49A U59G	0.654
C29G U32C C46U	≤ 0.5
G17C U28G U54A	≤ 0.5
U3C G6A A14G G18C C30U C31U G48A C55G	≤ 0.5
C30U A36C	0.566
C4G U16G	0.831
U3G A15G C24G G50A C55U C61U A65U	≤ 0.5
C4G A14C	0.568
A14G C34A C49U G51C C61U	≤ 0.5
A65U G67A	0.839

Variant	yeast fitness
U19G G41C A43U	0.512
A20U C29G C49G U54C G63C	0.535
C33G A40G G51C C61U A65U	0.667
A15C A20G A21G A57U	≤ 0.5
G10C U53A C66U	≤ 0.5
C24U A37U G63C	≤ 0.5
C4A A36U G50A C61U	≤ 0.5
U19A G41C C55G C66G	≤ 0.5
A15U U32C A42C	0.596
U26C C27U	1.02
A69G A70U	0.99
A15C A45U C66A	≤ 0.5
U26A C27G C30G A36U G38C C46U C49G A65U	0.573
U3A C46A G63A A69C	0.731
C11U A40C A43U U53A	≤ 0.5
U3G U13C A14U C29A C55U	0.611
G10A A21C C61G U64C	≤ 0.5
U8A C11U A21C G56C G68C	≤ 0.5
U2C C31G C62A	0.532
G12C G52C	0.563
C27U C29U C49U	0.71
C5U U13C C24G U26C A37G U54G	≤ 0.5
G23C C24U U59A	≤ 0.5
C24A U26G A43C C62G G63A C66G	0.514

Variant	yeast fitness
C11G A36G G39A G56A	≤ 0.5
U13A C27G A40G G41C A69U	1.07
G17C C22U U32C C46U	≤ 0.5
U7A U19A A20C A40G	≤ 0.5
C11A A14G C24U G41C C55G	0.581
A43G G48C C66G	≤ 0.5
A20C A69C	1.13
C24U G58A C62U G63A	≤ 0.5
U7C C30G A40C A42G	0.534
C29A A42G A57C	0.592
U8G G23C A37G A70G	0.631
A14U C24G C31A A40G G44C C55U A69U	≤ 0.5
G18C U59C	0.559
U8C A21U G39C G50A	≤ 0.5
C24U G67C G68A	0.587
C4A A21C C22U U35C G50C A70U	0.563
C5A C49U A65C	0.614
U7A U8C C61U	0.604
A14C C29A	0.596
U16A G25C	0.974
G9A A37C A43C	0.524
U8C G9A A20C	0.772
U19C C29G C31A	≤ 0.5
C11U U26A C31G A37U	≤ 0.5

Variant	yeast fitness
C33U G38A G41U C46U	≤ 0.5
A15C C34U C55A	≤ 0.5
A20C A43G	1.01
C4U G48A	0.857
C49A	0.759
A14C A20C C33G A65C C66U	0.758
U13C A15G C22G	0.571
A20U G23A G68A A69U A70U	≤ 0.5
A14U G67C	0.729
U28G A36G A45G	0.718
U32G U35A	≤ 0.5
C4A C5U U19A C55U	0.539
C11A G58A G68U	≤ 0.5
U2C G25A A42U A65C G67C	≤ 0.5
G52C C60U	0.533
U19G C30A C49U	0.602
C24U A37C G39C A43G	≤ 0.5
C49U A69U A70G	0.687
G6C A15U G23A C29U A43G	≤ 0.5
C5U G68C	0.842
U3A C4U U7A C24U	≤ 0.5
C5G A14C C29A C31G G56A	≤ 0.5
C5U U13G A15U	≤ 0.5
C11A A37C C49G	≤ 0.5

Variant	yeast fitness
U13A C22U C46U	1.06
C5U A37G A43C C46U C62U	≤ 0.5
C4A G23A	0.89
C11U A21U C61A A70U	≤ 0.5
G6C A36C	0.53
C5U A14C U35C	≤ 0.5
C33U U59A	0.67
A21U C55U A65C	≤ 0.5
C5G G6C G67A	≤ 0.5
A21U C29G C31G A43U C60U	0.586
C24U U28G C33G C34U A36G A40G A70C	≤ 0.5
G10C C55A	0.568
U13A A21G G63A	0.652
A21C A70G	0.861
G39A C62G	0.752
U2G A14U U28A	≤ 0.5
A21U G25A C29A A36G C46A C55A	≤ 0.5
A15G C22U A36U C62U	≤ 0.5
C4G A40C	0.811
A20U C22A A45C U53A	0.594
G17C C46G A57U G63A	≤ 0.5
U13A C24U G41U U47C	≤ 0.5
C11A A37U G67A	≤ 0.5
U13G G38C A42G G56C U59A A70U	≤ 0.5

Variant	yeast fitness
C46G C49G	0.966
U8C G9A G41C A69U	≤ 0.5
G25C A70U	0.867
A57G U59C A70G	0.684
C24U C55G A70U	0.698
C5G U13A C31G G50A G67A	≤ 0.5
G23C C29A G38A	≤ 0.5
C29U C60G C62U	0.546
U32C C34U A45U A70U	0.826
G6C A15C A21C C34U A37U A57U	≤ 0.5
U8C C31A A42G A57U U59A	≤ 0.5
G12A A20U A42C G68A	0.519
A15G G23A	0.931
A14C C27A G39A C55U A70G	≤ 0.5
U7A A57U U59A A69C	0.702
A20C U53G C66U	0.696
C4U A37U G52C A65C	≤ 0.5
G41C U47C	0.937
A15C C27G C61G	0.781
U3A G9A A15C C27U A57U C62A	0.667
U19C A20U G56A	0.724
C11U C27U U35C	0.635
C11G C27G C31A C60G	≤ 0.5
C11G A40G C61A	0.605

Variant	yeast fitness
A15C C30G A37C	≤ 0.5
G9C U28A A45C G48C C62G	0.545
C11G G50A C61U	0.566
A14U A45U U47A	≤ 0.5
A15G C31G U35C	0.531
C24G C33G C66U	≤ 0.5
G10A G17C C30G C33G G48A C61A A69U	≤ 0.5
A57C C61U C66U A69C	≤ 0.5
A15G A20U	1.06
U3G U16A A65G	0.664
U3C G23A	0.701
C22A C27G A65U	≤ 0.5
C11A U26C C29G C31U G52C C55A U59G	≤ 0.5
A14U C29G C55G A69G A70G	≤ 0.5
U54C G56A C62A	≤ 0.5
C55G U64C	0.679
C5A C11U C30A A57G	≤ 0.5
C24U U35G A42G G51A	≤ 0.5
C5U G18C A45U	≤ 0.5
C5U A15U G23C A45U C62A	≤ 0.5
U2G C4U C60A	≤ 0.5
C5U U8C C11G A15U C49U G51A G63A	≤ 0.5
C4U G25C G67A	0.719
